# Test results as given in ChEMBL document CHEMBL1147853, “Synthesis and anti-HIV studies of 2-adamantyl-substituted thiazolidin-4-ones” (Eur J Med Chem, 2007).
# Calls of active or inactive are those of the source. The calls are words filed in the database; no cut-off is given here.
# Assays:
# [1] = tested on: Human immunodeficiency virus 1; assay: Antiviral activity against HIV1 3B in CEM cells; format: functional, organism-based; conditions: Human immunodeficiency virus 1, 3B, CCRF-CEM
# Outline: (§1)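 CEM cells at 4×10^4 cells/mL infected with virus at ~100 CCID50 per mL of cell suspension, then mixed 1:1 with serial dilutions of compound. After four days, giant cell formation was scored microscopically.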
# [2] = tested on: Human immunodeficiency virus 2; assay: Antiviral activity against HIV2 ROD in CEM cells; format: functional, organism-based; conditions: Human immunodeficiency virus 2, ROD, CCRF-CEM; outline: as §1
# [3] = Cytotoxicity against CEM cells; format: cell-based; conditions: human, CEM (CCRF-CEM) cells
# Outline: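 CEM cells were plated at 300,000–500,000 cells/mL with an equal volume of compound dilutions and incubated 3 days at 37 °C. Cell number was counted with a Coulter counter.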
# [4] = Selectivity index, ratio of CC50 for CEM cells to EC50 for HIV1 infected CEM cells; format: functional, CCRF-CEM
# Influenza A virus = assay: Antiviral activity against influenza virus H3N2 in MDCK cells; format: functional, organism-based
# [5] = biological target: T1, Human immunodeficiency virus type 1 reverse transcriptase (Human immunodeficiency virus 1, UniProt Q72547); assay: Inhibition of HIV1 reverse transcriptase using Poly rC.dG template
# [6] = biological target: T1, Human immunodeficiency virus type 1 reverse transcriptase; assay: Inhibition of HIV1 reverse transcriptase using Poly rA.dT template
# Outline: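 Recombinant HIV-1(IIIB) RT was assayed in 50 mM Tris-HCl pH 7.8 with 5 mM DTT, 300 mM glutathione, 500 µM EDTA, 150 mM KCl, 5 mM MgCl2, BSA and 0.06% Triton X-100. Template/primer was poly(A).oligo(dT) at 0.1 mM with [3H]dTTP at 0.6 µM. Reactions ran 30 min at 37 °C, followed by TCA precipitation and radioactivity counting.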
# [7] = tested on: Human immunodeficiency virus 1; assay: Antiviral activity against HIV1 3B with reverse transcriptase Lys103 Asn mutation; format: functional, organism-based; conditions: Human immunodeficiency virus 1, 3B
# Outline: (§2)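 CEM cells at 4×10^4 cells/mL were infected with HIV-1(III_B) strains carrying NNRTI-type RT mutations, at ~100 CCID₅₀ per mL of cell suspension. Infected cells were mixed 1:1 with serial compound dilutions. Giant cell formation was scored microscopically after four days. EC₅₀ is the concentration inhibiting virus-induced cytopathicity by 50%.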
# [8] = tested on: Human immunodeficiency virus 1; assay: Antiviral activity against HIV1 3B with reverse transcriptase Leu100Ile mutation; format: functional, organism-based; conditions: Human immunodeficiency virus 1, 3B; outline: as §2
# [9] = tested on: Human immunodeficiency virus 1; assay: Antiviral activity against HIV1 3B with reverse transcriptase Tyr181Cys mutation; format: functional, organism-based; conditions: Human immunodeficiency virus 1, 3B; outline: as §2
# [10] = tested on: Human immunodeficiency virus 1; assay: Antiviral activity against HIV1 3B with reverse transcriptase Tyr181Ile mutation; format: functional, organism-based; conditions: Human immunodeficiency virus 1, 3B; outline: as §2
# [11] = tested on: Human immunodeficiency virus 1; assay: Antiviral activity against HIV1 3B with reverse transcriptase Tyr181His mutation; format: functional, organism-based; conditions: Human immunodeficiency virus 1, 3B
Compound,EC50 [1] [µM],EC50 [2] [µM],CC50 [3] [µM],Ratio CC50/EC50 [4],Activity (Influenza A virus),IC50 [5] [µM],IC50 [6] [µM],EC50 [7] [µM],EC50 [8] [µM],Ki [5] [µM],EC50 [9] [µM],EC50 [10] [µM],EC50 [11] [µM]
Cc1cccnc1N1C(=O)CSC1C12CC3CC(CC(C3)C1)C2 (stereo unspecified),> 12,> 12,29,<2.5,inactive,,,,,,,,
O=C1CSC(C23CC4CC(CC(C4)C2)C3)N1CCN1CCOCC1 (stereo unspecified),> 57,> 57.1,140,<3,inactive,,,,,,,,
COc1ccc(N2C(=O)CSC2C23CC4CC(CC(C4)C2)C3)cc1 (stereo unspecified),> 12,> 12,74,<6,inactive,,,,,,,,
Cc1cccc(N2C(=O)CSC2C23CC4CC(CC(C4)C2)C3)n1 (stereo unspecified),21,> 304,> 304,14,inactive,40,43,,,,,,
CN(C)CCCN1C(=O)CSC1C12CC3CC(CC(C3)C1)C2 (stereo unspecified),31,> 62,122,4,inactive,≥ 620,> 620,,,,,,
Cc1cc(C)nc(N2C(=O)CSC2C23CC4CC(CC(C4)C2)C3)c1 (stereo unspecified),0.35,> 11.7,42,120,,29,38,,,,,,
Cc1cc(C)nc(N2C(=O)CSC2C)c1 (stereo unspecified),> 450,> 450,> 450,>450,,≥ 900,> 900,,,,,,
N#Cc1ccc(N2C(=O)CSC2C23CC4CC(CC(C4)C2)C3)cc1 (stereo unspecified),> 295,> 295,≥ 295,<=1,inactive,,,,,,,,
CCN(CC)CCCN1C(=O)CSC1C12CC3CC(CC(C3)C1)C2 (stereo unspecified),28,> 57,89,3.1,inactive,> 571,> 571,,,,,,
O=C1CSC(C23CC4CC(CC(C4)C2)C3)N1c1ccc(F)cc1 (stereo unspecified),> 302,> 302,≥ 302,<=1,inactive,,,,,,,,
O=c1[nH]cnc2c1ncn2[C@H]1CC[C@@H](CO)O1 [DIDANOSINE],4.6,,> 250,>54,,,,,,,,,
Cc1cc(C)nc(N2C(=O)CS[C@@H]2C23CC4CC(CC(C4)C2)C3)c1,0.178,> 12,35,198,inactive,19,20,1.5,2.3,12,8.2,> 12,> 12
CCN(CC)CCN1C(=O)CSC1C12CC3CC(CC(C3)C1)C2 (stereo unspecified),7.7,> 59,56,7.2,inactive,475,481,,,,,,
Cc1ccc(N2C(=O)CSC2C23CC4CC(CC(C4)C2)C3)nc1 (stereo unspecified),> 12,> 12.4,59,<4.8,inactive,,,,,,,,
Cc1cc(C)nc(N2C(=O)CS[C@H]2C23CC4CC(CC(C4)C2)C3)c1,12,> 58,44,3.8,inactive,> 584,> 584,,,,,,
O=C1CSC(C23CC4CC(CC(C4)C2)C3)N1c1ccc(Cl)c(C(F)(F)F)c1 (stereo unspecified),> 48,> 48,> 240,<1,inactive,,,,,,,,
O=C1CSC(C23CC4CC(CC(C4)C2)C3)N1c1cccnc1 (stereo unspecified),≥ 32,> 63,105,<=3,inactive,≥ 636,≥ 636,,,,,,
O=C1CSC(C23CC4CC(CC(C4)C2)C3)N1c1ccc(I)cc1 (stereo unspecified),> 228,> 45,≥ 228,<=1,inactive,,,,,,,,
O=C1CSC(C23CC4CC(CC(C4)C2)C3)N1CCN1CCCCC1 (stereo unspecified),> 11,> 11,44,<4,inactive,,,,,,,,
Cc1ccnc(N2C(=O)CSC2C23CC4CC(CC(C4)C2)C3)c1 (stereo unspecified),5.6,> 304,> 304,>54,inactive,40,88,,,,,,
CN(C)CCN1C(=O)CSC1C12CC3CC(CC(C3)C1)C2 (stereo unspecified),65,> 65,125,1.9,inactive,> 648,> 648,,,,,,
O=C1CSC(C23CC4CC(CC(C4)C2)C3)N1c1ccncc1 (stereo unspecified),> 63,> 63,159,<2.5,inactive,,,,,,,,
O=C1CSC(C23CC4CC(CC(C4)C2)C3)N1c1ccc(Br)cc1 (stereo unspecified),> 255,> 255,≥ 255,<1,inactive,,,,,,,,
Cc1ccnc2c1NC(=O)c1cccnc1N2C1CC1 [NEVIRAPINE],,> 50,> 50,,,,,,,,,,
O=C1CSC(C23CC4CC(CC(C4)C2)C3)N1c1ccc(Cl)cc1 (stereo unspecified),> 57,> 57.5,≥ 287,<=5,inactive,,,,,,,,
O=C1CSC(C23CC4CC(CC(C4)C2)C3)N1c1ccccn1 (stereo unspecified),> 318,> 318,> 318,<1,inactive,,,,,,,,
